Assay results as given in ChEMBL document CHEMBL1141147, “Development of dual-acting benzofurans for thromboxane A2 receptor antagonist and prostacyclin receptor agonist: synthesis, structure-activity relationship, and evaluation of benzofuran derivatives” (J Med Chem, 2005).

Assays:
Prostacyclin receptor = Prostacyclin receptor (Homo sapiens, UniProt P43119); test: Inhibition of [3H]APS-314d binding to prostacyclin receptors (IP) of human platelet membrane
Procedure, shortened: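 Human platelet membranes (10 μg protein; freeze-thawed washed platelets, 40000g pellet) in 50 mM Tris, 5 mM MgCl₂, pH 7.4 were incubated with [³H]APS-314d sodium and compound for 60 min at 4 °C. Bound ligand was separated by GF/C filtration and counted by liquid scintillation. Nonspecific binding was set with 10 μM APS-314d sodium. Ki was derived from IC50 via the Cheng–Prusoff form.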

Thromboxane A2 receptor = molecular target: T1, Thromboxane A2 receptor (Homo sapiens, UniProt P21731); test: Inhibition of [3H]SQ-29,548 binding to thromboxane A2 receptors (TP) of human platelet membrane
T1 sequence (P21731 whole entry): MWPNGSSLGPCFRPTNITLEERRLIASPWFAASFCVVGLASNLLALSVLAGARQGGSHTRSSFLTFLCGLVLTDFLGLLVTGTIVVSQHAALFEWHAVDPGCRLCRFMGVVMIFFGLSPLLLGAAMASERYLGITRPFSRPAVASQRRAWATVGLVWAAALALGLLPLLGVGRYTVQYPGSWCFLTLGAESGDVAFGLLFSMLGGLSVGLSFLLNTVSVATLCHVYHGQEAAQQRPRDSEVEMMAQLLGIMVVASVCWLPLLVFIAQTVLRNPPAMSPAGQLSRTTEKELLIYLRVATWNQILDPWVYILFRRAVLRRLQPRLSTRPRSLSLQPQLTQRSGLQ
Procedure, shortened: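 Washed human platelets from citrated, indomethacin-treated blood were freeze-thawed three times. Membranes were pelleted at 40000g and used at 10 μg protein in 50 mM Tris, 5 mM MgCl₂, pH 7.4. They were incubated with [³H]SQ-29548 and compound for 30 min at 25 °C, then filtered on GF/C and counted by scintillation. Nonspecific binding was set with 10 μM SQ-29548. Ki = IC50/(1 + L/Kd).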

Homo sapiens [1] = species on record: Homo sapiens; test: Inhibition of U-46,619 (2 uM) induced platelet aggregation in human platelet rich plasma; format: functional, organism-based
Procedure, shortened: (§1)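 Human volunteer blood was citrated 9:1 with 3.8% sodium citrate and spun at 90–140g for 10 min at room temperature to give PRP; platelet-poor plasma came from a 1400g spin and set 100% aggregation. PRP was preincubated 1 min with compound at various concentrations, then stimulated. Light transmission was recorded for 5 min. Percent inhibition was taken against vehicle, N = 3; IC50 is 50% inhibition.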

Homo sapiens [2] = species on record: Homo sapiens; test: Inhibition of ADP (5 uM) induced platelet aggregation in human platelet rich plasma; format: functional, organism-based; procedure, shortened: as §1
Homo sapiens [3] = species on record: Homo sapiens; test: Inhibition of U-46,619 (4 uM) induced platelet aggregation in human platelet rich plasma; format: functional, organism-based
Monkey [4] = test: Ex vivo inhibition of platelet aggregation induced by ADP (5 uM) in cynomolgus monkey platelet rich plasma; format: functional, organism-based; settings: Cercopithecidae
Monkey [5] = test: Ex vivo inhibition of platelet aggregation induced by ADP (10 uM) in cynomolgus monkey platelet rich plasma; settings: Cercopithecidae

Sequence of Prostacyclin receptor (P43119 whole entry): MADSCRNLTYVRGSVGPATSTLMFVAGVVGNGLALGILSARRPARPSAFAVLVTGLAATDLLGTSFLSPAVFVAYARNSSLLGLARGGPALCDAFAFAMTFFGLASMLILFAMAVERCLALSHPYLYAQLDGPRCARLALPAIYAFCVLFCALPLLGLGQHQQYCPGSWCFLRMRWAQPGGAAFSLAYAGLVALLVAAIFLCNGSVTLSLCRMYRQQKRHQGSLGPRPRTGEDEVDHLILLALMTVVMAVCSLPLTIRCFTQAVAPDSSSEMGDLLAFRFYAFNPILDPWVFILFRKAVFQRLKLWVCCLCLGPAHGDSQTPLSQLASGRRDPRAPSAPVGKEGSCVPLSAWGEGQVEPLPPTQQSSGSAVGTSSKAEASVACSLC

Row | Ki (Prostacyclin receptor) [µM] | Ki (Thromboxane A2 receptor) [µM] | IC50 (Homo sapiens [1]) [µM] | IC50 (Homo sapiens [2]; Homo sapiens, Plasma) [µM] | IC50 (Homo sapiens [3]) [µM] | IC50 (Homo sapiens [2]) [µM] | IC50 (Monkey [4]) [µM] | IC50 (Monkey [5]) [µM] | Structure (SMILES)
1 | 0.68 | 2.5 | 17.3 | 19.9 | – | – | – | – | O=C(O)COc1cccc2c(CSCC(c3ccccc3)c3ccccc3)coc12
2 | – | – | – | 0.17 | 0.17 | – | – | – | O=C(O)COc1cccc2c1CCC=C2CCO/N=C(\c1ccccc1)c1cccnc1
3 | 0.4 | > 15 | 1.4 | 1.7 | – | – | – | – | O=C(O)COc1cccc2c(CCCSCC(c3ccccc3)c3ccccc3)coc12
4 | 0.58 | 3.1 | 10 | 12.8 | – | – | – | – | O=C(O)COc1cccc2c(CSCCC(c3ccccc3)c3ccccc3)coc12
5 | 3.4 | 0.18 | 3.8 | 56 | – | – | – | – | CCC(SCCc1c(CO)oc2c(OCC(=O)O)cccc12)(c1ccccc1)c1ccccc1
6 | 0.53 | 0.0045 | 0.17 | – | – | 2.2 | – | – | CC(SCCc1c(CO)oc2c(OCC(=O)O)cccc12)(c1ccccc1)c1ccccc1 [listing 1 of 2 here]
7 | 1.9 | 0.0043 | 0.31 | 3 | – | – | – | – | CC(c1ccccc1)(c1ccccc1)S(=O)(=O)CCc1c(CO)oc2c(OCC(=O)O)cccc12
8 | 0.56 | > 10 | 5.4 | 5.2 | – | – | – | – | O=C(O)COc1cccc2c(CCSCCC(c3ccccc3)c3ccccc3)coc12
9 | 5.8 | 0.072 | 2.9 | 9 | – | – | – | – | CC(SCCc1c(CCCO)oc2c(OCC(=O)O)cccc12)(c1ccccc1)c1ccccc1
10 | 0.57 | 0.026 | 0.58 | 8.1 | – | – | – | – | CC(SCCc1coc2c(OCC(=O)O)cccc12)(c1ccccc1)c1ccccc1
11 | 0.76 | 0.15 | 0.52 | 1.5 | – | – | – | – | O=C(O)COc1cccc2c(CCSC(c3ccccc3)(c3ccccc3)C(F)(F)F)c(CO)oc12
12 | > 2.3 | > 5.9 | 56 | > 100 | – | – | – | – | CCCC(SCCc1c(CO)oc2c(OCC(=O)O)cccc12)(c1ccccc1)c1ccccc1
13 | 2.9 | > 15 | > 100 | > 100 | – | – | – | – | O=C(O)COc1cccc2c(CCCSCCC(c3ccccc3)c3ccccc3)coc12
14 | 0.21 | 0.078 | 0.54 | 0.71 | – | – | – | – | CC(SCCc1c(CCO)oc2c(OCC(=O)O)cccc12)(c1ccccc1)c1ccccc1
15 | – | – | – | > 10 | 0.021 | – | – | – | O=C(O)CCC/C=C\C[C@@H]1[C@H](CNNC(=O)Nc2ccccc2)[C@H]2CC[C@H]1O2
16 | 0.08 | 3.1 | 0.51 | 0.73 | – | – | – | – | O=C(O)COc1cccc2c(CCSCC(c3ccccc3)c3ccccc3)coc12
17 | – | – | – | – | 0.12 | 2.2 | 3.7 | 0.14 | CC(SCCc1c(CO)oc2c(OCC(=O)O)cccc12)(c1ccccc1)c1ccccc1 [listing 2 of 2 here]
18 | > 10 | 0.051 | 1.7 | 7.9 | – | – | – | – | CC(c1ccccc1)(c1ccccc1)[S+]([O-])CCc1c(CO)oc2c(OCC(=O)O)cccc12 (stereo not given)
19 | – | – | – | 0.0076 | 0.0057 | – | – | – | CC#CCC(C)[C@H](O)/C=C/[C@@H]1[C@H]2c3cccc(CCCC(=O)O)c3O[C@H]2C[C@H]1O (stereo not given in full) [BERAPROST SODIUM]

Row | Structure (SMILES) | Ki (Prostacyclin receptor) [µM] | Ki (Thromboxane A2 receptor) [µM] | IC50 (Homo sapiens [1]) [µM] | IC50 (Homo sapiens [2]; Homo sapiens, Plasma) [µM] | IC50 (Homo sapiens [3]) [µM] | IC50 (Homo sapiens [2]) [µM] | IC50 (Monkey [4]) [µM] | IC50 (Monkey [5]) [µM]
20 | O=C(O)COc1cccc2c(CCCSC(c3ccccc3)c3ccccc3)coc12 | 0.27 | 3.1 | 1.6 | 1.9 | – | – | – | –
21 | O=C(O)COc1cccc2c(CCSC(c3ccccc3)c3ccccc3)coc12 | – | 0.31 | 0.56 | 5.9 | – | – | – | –
22 | O=C(O)COc1cccc2c(CCSC(c3ccccc3)c3ccccc3)c(CO)oc12 | 0.75 | 0.088 | 0.46 | 3.3 | – | – | – | –
23 | O=C(O)COc1cccc2c(CSC(c3ccccc3)c3ccccc3)coc12 | 4.7 | 5.1 | > 100 | > 100 | – | – | – | –
